Bioassay records (PubChem BioAssay)
ZTA DNA inh: blocks Epstein-Barr virus ZTA, an EBNA-1 counter-screen. P03206. ZTA-DNA binding, fluorescence polarization. inhibition, % at 11 µM. 0.15% of 320,000 active. AID 2234; in the data active = inhibition above about 33%
Target sequence (P03206 whole entry, looked up): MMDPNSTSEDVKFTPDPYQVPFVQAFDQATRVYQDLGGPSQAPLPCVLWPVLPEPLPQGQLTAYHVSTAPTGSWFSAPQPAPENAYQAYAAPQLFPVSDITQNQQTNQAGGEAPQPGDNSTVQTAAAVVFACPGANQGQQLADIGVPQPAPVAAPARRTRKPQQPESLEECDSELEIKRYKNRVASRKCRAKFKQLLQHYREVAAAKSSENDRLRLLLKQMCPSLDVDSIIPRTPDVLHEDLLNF
GPR7 antag: blocks human GPR7 receptor signaling | P48145 | GPR7-expressing cells, fluorescence antagonist assay | inhibition, % at 4.4 µM | 1.1% of 290,000 active; in the data active = inhibition above about 16%, passing the limit was not always enough;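 note: cells stimulated with the agonist NPW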
Target sequence (P48145 whole entry, looked up): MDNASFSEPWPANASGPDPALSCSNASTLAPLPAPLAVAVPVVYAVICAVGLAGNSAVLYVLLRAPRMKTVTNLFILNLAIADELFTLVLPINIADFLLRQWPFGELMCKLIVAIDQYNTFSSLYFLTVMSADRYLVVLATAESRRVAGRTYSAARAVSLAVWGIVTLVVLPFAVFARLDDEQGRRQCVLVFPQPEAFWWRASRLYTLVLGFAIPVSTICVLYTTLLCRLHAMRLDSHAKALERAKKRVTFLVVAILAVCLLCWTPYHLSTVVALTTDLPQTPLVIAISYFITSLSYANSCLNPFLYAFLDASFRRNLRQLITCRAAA
DNA FID counter-1: counter-screen for HCV NS3 helicase inhibitors: DNA intercalator displacement. DNA fluorescent intercalator displacement, fluorescence. 0.17% of 290,000 active. inhibition, % at 7.9 µM;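 note: higher means more ethidium bromide displaced from hairpin DNA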
EBNA-1 inh: blocks EBNA-1 binding to DNA. EBNA-1 DNA binding, fluorescence polarization. inhibition, % at 14.8 µM. 0.34% of 300,000 active. AID 1950; in the data active = inhibition above about 28%
NS3 helicase inh: HCV NS3 helicase inhibition; NS3 helicase DNA unwinding, Cy5 molecular beacon fluorescence; inhibition, % at 10.9 µM; 0.56% of 290,000 active;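 active = inhibition above the mean of all tested compounds plus 3 SD, set per campaign, cut at about 35% in these data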
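System: Hepatitis C virus NS3 helicase domain fragment enzyme | Reagent: Annealed dual-labelled DNA beacon duplex, ATP-started | Compound dosing: 10.9 µM single point, 0.8% DMSO | Incubation: 1 h reaction at 25 °C, ATP-initiated | Technique: Cy5 fluorescence | Evaluation: Percent inhibition from t60/t0 fluorescence ratio | Benchmarks: Low DMSO, high thioflavine S at 110 µM | Replication: Singlicate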
NS3 hel confirm: HCV NS3 helicase inhibition, confirmation assay. AID 1943. shares compounds with NS3 helicase inh. 31% of 1,600 active. NS3 helicase DNA unwinding, Cy5 molecular beacon fluorescence. inhibition, % at 10.9 µM;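 active = inhibition above the mean of all tested compounds plus 3 SD, cutoff set per campaign, cut at about 36% in these data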
DNA FID counter-2: displaces DNA intercalator in HCV helicase counter-screen; shares compounds with NS3 helicase inh; inhibition, % at 7.9 µM; 4% of 1,600 active; DNA fluorescent intercalator displacement, fluorescence; AID 1945;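 note: higher means more displacement of ethidium bromide from the DNA hairpin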
DNA FID DR: counter-screen for HCV NS3 helicase inhibitors: DNA intercalator displacement dose response. IC50, µM. 120 tested, under 10 active. AID 2172. shares compounds with NS3 helicase inh. fluorescent intercalator displacement from DNA, fluorescence; call rule not given here
Of the large screens only hits and unclear results are named; the others gave an inactive call (follow-up assays come after a bar, where shown). The list is not random: actives were taken first. Their share in the collection is about 2%. Cut-off read from the data, not from the text of the source, unless noted: active = inhibition above about 37%; inactive = the rest.

CCSCCOC(=O)C1=C(C)NC(=O)NC1c1cc(OC)ccc1OC (stereo unspecified)	none
O=C(O)C1Nc2ccc(Br)cc2C2C=CCC12 (stereo unspecified)	NS3 helicase inh 43 | NS3 hel confirm 88 | DNA FID counter-2 inactive
Cc1ccc(CCNS(=O)(=O)c2ccc3c(c2)NC(=O)C(C)C(=O)N3)cc1 (stereo unspecified)	none
COc1ccc(NC(=O)CC2C(=O)N(c3ccc(OC)cc3)C(=O)N2C(C)C)cc1 (stereo unspecified)	NS3 helicase inh 46 | NS3 hel confirm inactive | DNA FID counter-2 inactive
O=C(c1ccncc1)N1CCN(S(=O)(=O)c2cccc(Cl)c2)CC1	none (no result: GPR7 antag, DNA FID counter-1, NS3 helicase inh)
CCOc1ccc(CNC(=O)CN2C(=O)CSc3ccc(S(=O)(=O)N4CCOCC4)cc32)cc1OC	none
Cn1c(=O)c2c(nc(CN3CCN(C(=O)c4ccco4)CC3)n2CC(=O)C(C)(C)C)n(C)c1=O	none
O=c1cc(CSc2nnc(-c3cccs3)n2Cc2ccccc2)nc2sc3ccccc3n12	GPR7 antag 30
NNc1nc2ccccc2c(=O)n1Cc1ccccc1	none
C=CCSc1n[nH]c(-c2ccc(OC)cc2)n1	NS3 helicase inh 39 | NS3 hel confirm inactive | DNA FID counter-2 inactive
Cc1c(CCOC(=O)c2ccccc2)sc[n+]1CC(=O)c1ccc(Br)cc1	GPR7 antag 19.9
CCOC(=O)COc1ccc(/C=C2/C(=O)NN(c3ccc(F)cc3)C2=O)cc1OC	NS3 helicase inh 36 | NS3 hel confirm inactive | DNA FID counter-2 inactive
CC(C)c1ccc(OCC(=O)Nc2c3c(nn2C(C)(C)C)CS(=O)(=O)C3)cc1	none (no result: GPR7 antag, DNA FID counter-1, NS3 helicase inh)
CC1CCN(C(c2ccc(N(C)C)cc2)c2nnnn2Cc2ccc(F)cc2)CC1 (stereo unspecified)	none
COc1ccc(N2Cc3ccc(C(=O)N/N=C\c4ccc(O)cc4O)cc3C2)cc1	NS3 helicase inh 40 | NS3 hel confirm inactive | DNA FID counter-2 inactive
O=C(C1=C(O)C(=O)N(CCc2ccccc2)C1c1ccncc1)c1cc2ccccc2o1 (stereo unspecified)	NS3 helicase inh 39 | NS3 hel confirm inactive | DNA FID counter-2 inactive
CN1CCN(C(CNC(=O)C(=O)Nc2ccc3c(c2)OCO3)c2ccc(F)cc2)CC1 (stereo unspecified)	none (no result: GPR7 antag, DNA FID counter-1, NS3 helicase inh)
CCN1C(=O)/C(=C/c2cccs2)SC1=Nc1ccc(OC)cc1	none
Cn1c(=O)c2c(nc(Br)n2Cc2ccccc2Cl)n(C)c1=O	GPR7 antag 19.3
CCCOc1ccc(/C(O)=C2\C(=O)C(=O)N(c3ccccn3)C2c2ccccc2F)cc1C (stereo unspecified)	NS3 helicase inh 47 | NS3 hel confirm 94 | DNA FID counter-2 inactive | DNA FID DR inactive
CCC1=Nc2cc(C(=O)NCc3ccco3)ccc2Sc2ccc(Cl)cc21	NS3 helicase inh 36.9 | NS3 hel confirm inactive | DNA FID counter-2 inactive
N=c1c(C(=O)NCCN2CCOCC2)cc2c(=O)n3ccccc3nc2n1Cc1ccc(F)cc1	none
CCOC(=O)c1sc(N2C(=O)C(O)=C(C(=O)c3ccco3)C2c2cccc([N+](=O)[O-])c2)nc1C (stereo unspecified)	NS3 helicase inh 105 | NS3 hel confirm 115 | DNA FID counter-2 inactive
CCOC(=O)c1c(N)sc(=S)c2c1CCC2	NS3 helicase inh 58 | NS3 hel confirm inactive | DNA FID counter-2 inactive
CC1CCC(C(C)C)C(OC(=O)CSc2nccc(=O)[nH]2)C1 (stereo unspecified)	none
C=CCCCCCCCCc1nc(SCC(=O)O)n[nH]1	none
COc1ccc(NC(=O)CC2SC(=O)NC2=O)cc1 (stereo unspecified)	none
COc1ccccc1N1CCN(C(=O)c2cc3sccc3n2C)CC1	none
Cc1ccc(C2C(C#N)=C(N)SC(N)=C2C#N)c(C)c1	NS3 helicase inh 36 | NS3 hel confirm inactive | DNA FID counter-2 inactive
O=S(=O)(O)c1cccc2c(N=Nc3ccc(O)c4ncccc34)cccc12	NS3 helicase inh 84.2 | NS3 hel confirm 77.4 | DNA FID counter-2 inactive
Cc1ccc(-n2nnnc2SCc2ccc(C(=O)O)cc2)cc1C	NS3 helicase inh 37 | NS3 hel confirm inactive | DNA FID counter-2 inactive
CC1Cc2cc(/C(O)=C3/C(=O)C(=O)N(CCCn4ccnc4)C3c3ccc(F)cc3)ccc2O1 (stereo unspecified)	none
CCOC(=O)c1c(CC(C)C)csc1NC(=O)c1ccccc1C(=O)O	NS3 helicase inh 50 | NS3 hel confirm 71 | DNA FID counter-2 inactive
CCOC(=O)N1CCN(Cc2cn[nH]c2-c2cccc3ccccc23)CC1	none
COc1cc2c(-c3ccccc3)c(C)oc2cc1/C=N/NC(N)=S	none (no result: GPR7 antag, DNA FID counter-1, NS3 helicase inh)
CN=c1scc(-c2cccs2)n1/N=C/c1ccc(O)c(O)c1O	NS3 helicase inh 54.4 | NS3 hel confirm inactive | DNA FID counter-2 inactive
CCOC(=O)C1Nc2ccc(C)cc2C2C=CCC12 (stereo unspecified)	none (no result: GPR7 antag, DNA FID counter-1, NS3 helicase inh)
NN1C(=O)/C(=C\c2ccco2)SC1=S	NS3 helicase inh 38 | NS3 hel confirm inactive | DNA FID counter-2 inactive
Cc1cc(C)c(S(=O)(=O)N/N=C/c2ccc3c(c2)OCO3)c(C)c1	none (no result: ZTA DNA inh, EBNA-1 inh)
CCCCOc1[nH]c2nc(-c3ccco3)n(Cc3ccco3)c(=N)c2c1C#N	NS3 helicase inh 39 | NS3 hel confirm inactive | DNA FID counter-2 inactive
CC(C)Oc1ccc(C(=O)N2CCN(C(=O)c3ccco3)CC2)cc1	none
Fc1ccc(NC(=S)Nc2cccc3ccccc23)cc1F	NS3 helicase inh 44 | NS3 hel confirm inactive | DNA FID counter-2 inactive
CCCC(=O)N(Cc1cc2cccc(C)c2[nH]c1=O)c1ccccc1OC	GPR7 antag 21
Cc1cc2nc3c(nc2cc1C)CCCC3	none
Cc1ccc2c(c1)N(C(=O)CCC(=O)NCCCN1CC(C)CC(C)C1)CCO2 (stereo unspecified)	none
Cc1ccccc1N1C(S)=C(C#N)C(=O)NC1c1cccs1 (stereo unspecified)	NS3 helicase inh 67 | NS3 hel confirm inactive | DNA FID counter-2 inactive
CCN(CC)c1ccc(C(=O)NNC(=O)CN2C(=O)NC3(CCCCC3)C2=O)cc1	none (no result: GPR7 antag, DNA FID counter-1, NS3 helicase inh)
COc1ccc(C(c2nnnn2C2CCCC2)N2CCC(C)CC2)c(OC)c1 (stereo unspecified)	none
CCOC(=O)N1CCN(Cc2nc3c(c(=O)n(C)c(=O)n3C)n2Cc2ccccc2C)CC1	NS3 helicase inh 60.8 | NS3 hel confirm inactive | DNA FID counter-2 inactive
